The text below walks through data of ChEMBL document CHEMBL1147104, “Neonatal coinfection model of coagulase-negative Staphylococcus (Staphylococcus epidermidis) and Candida albicans: fluconazole prophylaxis enhances survival and growth” (Antimicrob Agents Chemother, 2007).

A short description of data set [1]: Serum trough levels in Wistar rat pup at 10 mg/kg of body weight/day, ip after 72 hrs by ELISA. The data set is classed as ADME, organism-based. Further details: dose 10 mg/kg, route intraperitoneal. To be noted: read-out: Cmin. In short, it runs like this:
(§1)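 Pups received 10 mg/kg/day i.p. for 4 days. Troughs were taken just before the next dose (24, 48, 72 h) and 24 h after the fourth dose (96 h). Blood was collected by cardiac puncture from 12-15 pups per time point, and serum from 3 pups was pooled per sample, giving 4-5 samples. Serum was stored at −70°C and assayed in one batch. The assay was linear from 0.2 to 200 µg/ml.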
For orientation: ELISA stands for enzyme-linked immunosorbent assay.

Data set [2] in a line: Serum trough levels in Wistar rat pup at 10 mg/kg of body weight/day, ip after 48 hrs by ELISA. It counts as ADME, organism-based. Further details: dose 10 mg/kg, route intraperitoneal. The note with it: read-out: Cmin. In short, it runs like this:
as §1

Data set [3] concerns Rattus norvegicus. Put plainly: Survival of neonatal Wistar rat infected with Staphylococcus epidermidis Hay and Candida albicans ATCC 32354 at 10 mg/kg of body weight/day, ip for 4 days beginning 24 hrs before infection. The data set is classed as functional. The note with it: route intraperitoneal. The method in brief:
(§2)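 Wistar pups aged 1-2 days, kept with dams, were immunosuppressed with 0.2 ml 20% intralipid i.p. (two doses on day 1, one each on days 2 and 3). Drug or placebo was given i.p. daily for 4 days from 24 h before infection. Littermates were randomized and infected s.c. on days 2 and 3 with 2 × 10⁸ CFU C. albicans, alone or with 2 × 10⁶ CFU S. epidermidis. Survival was followed daily for 9 days; groups were compared by Fisher exact test.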

A short description of data set [4]: Serum trough levels in Wistar rat pup at 10 mg/kg of body weight/day, ip after 24 hrs by ELISA. It counts as ADME, organism-based. The note with it: read-out: Cmin. Also on record: dose 10 mg/kg, route intraperitoneal. In short, it runs like this: as §1
Data set [5] relates to Rattus norvegicus. Briefly: Increase in growth of neonatal Wistar rat infected with Candida albicans ATCC 32354 and Staphylococcus epidermidis Hay assessed as weight gain at 10 mg/kg of body weight/day, ip for 4 days beginning 24 hrs before infection relative to control. The data set is classed as functional, organism-based. Also on record: dose 10 mg/kg. In short, it runs like this: (§3)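 In intralipid-immunosuppressed neonatal Wistar pups, littermates were randomized, dosed i.p. daily for 4 days from 24 h pre-infection, and infected s.c. on days 2 and 3 with 2 × 10⁸ CFU C. albicans, with or without 2 × 10⁶ CFU S. epidermidis. Nonedematous weight was recorded daily for 9 days. Slopes of each pup's weight curve were calculated, and group means were compared by one-way ANOVA.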

Data set [6] relates to Rattus norvegicus. Put plainly: Survival of neonatal Wistar rat infected with Candida albicans ATCC 32354 at 10 mg/kg of body weight/day, ip for 4 days beginning 24 hrs before infection. It counts as functional. To be noted: route intraperitoneal. The method in brief: as §2
The test system of data set [7] is Rattus norvegicus. Briefly: Decrease in mortality of neonatal Wistar rat infected with Candida albicans ATCC 32354 and Staphylococcus epidermidis Hay at 10 mg/kg of body weight/day, ip for 4 days beginning 24 hrs before infection. The note with it: route intraperitoneal. It counts as functional. Further details: scale not given: the % may be the effect or the level left. In short, it runs like this: as §2

Data set [8] concerns Rattus norvegicus. Put plainly: Decrease in mortality of neonatal Wistar rat infected with Candida albicans ATCC 32354 at 10 mg/kg of body weight/day, ip for 4 days beginning 24 hrs before infection. The note with it: route intraperitoneal. Also on record: scale not given: the % may be the effect or the level left. The data set is classed as functional. In short, it runs like this:
as §2

The test system of data set [9] is Staphylococcus epidermidis. Briefly: Inhibition of Staphylococcus epidermidis Hay ATCC 55133 at 1 ug/ml by broth microdilution method. The data set is classed as functional, organism-based.
The test system of data set [10] is Rattus norvegicus. Put plainly: Increase in growth of neonatal Wistar rat infected with Candida albicans ATCC 32354 assessed as weight gain at 10 mg/kg of body weight/day, ip for 4 days beginning 24 hrs before infection relative to control. The data set is classed as functional, organism-based. Also on record: dose 10 mg/kg. The method in brief: as §3
In another data set the test system is Candida albicans. Briefly: Inhibition of Candida albicans ATCC 32354 at 1 ug/ml by broth microdilution method. The data set is classed as functional, organism-based. In short, it runs like this: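 CLSI M27-A2 broth microdilution. Inoculum was 1-5 × 10³ CFU/ml in RPMI 1640 buffered with MOPS to pH 7. Twofold drug dilutions from 125 to 0.25 µg/ml were tested at 35°C for 48 h, with visual reads at 24 and 48 h. The MIC was the lowest concentration giving a ≥50% decrease in turbidity. Trailing growth at 48 h was counted as susceptible.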
(In general: Dilution methods test growth across graded concentrations, often in twofold steps.)

Data set [11] can be described thus: Serum trough levels in Wistar rat pup at 10 mg/kg of body weight/day, ip after 96 hrs by ELISA. The data set is classed as ADME, organism-based. Also on record: dose 10 mg/kg, route intraperitoneal. To be noted: read-out: Cmin. In short, it runs like this:
as §1

Each structure is given as a SMILES string. Active and inactive are the calls of the source. The calls are words filed in the database; no cut-off is given here.

With `OC(Cn1cncn1)(Cn1cncn1)c1ccc(F)cc1F` [FLUCONAZOLE], in data set [1], the concentration at 72 h is 1510 ng/mL. In addition, the concentration at 48 h in [2] worked out at 2500 ng/mL. In addition, the figures for the survival at 10 mg/kg in the data set with Rattus norvegicus [3] and in the data set with Rattus norvegicus [6] were 75.6% and 85.7%, respectively. In addition, the concentration at 24 h in data set [4] is 1550 ng/mL. Also, the result with Rattus norvegicus [5], with Rattus norvegicus [10] and with Candida albicans was Active. The Activity in the data set with Rattus norvegicus [7] turned out to be 36%; in the data set with Rattus norvegicus [8] it was 30%. For the same compound, the outcome in data set [9] was inactive. In addition, the concentration at 96 h in [11] stood at 1030 ng/mL.
